Test results reported in the RNAGym collection of RNA variant scans (doi:10.1126/science.aae0568).
Variants at the floor of the assay were thinned out.

B1: tRNA (parent)
chain: GUUCCGUUGGCGUAAUGGUAACGCGUCUCCCUCCUAAGGAGAAGACUGCGGGUUCGAGUCCCGUACGGAACG

Variants of: B1
Assay: yeast fitness relative to wild type (ratio to wild type); higher = fitter; tRNA-Arg(CCU), competitive growth, 37 C, YPD
In short: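 A pool of Saccharomyces cerevisiae strains, each with a tRNA-Arg(CCU) gene variant at the native genomic locus, was competed in YPD at 37°C for 24 hours across six parallel replicates. The variants had been chemically synthesised at a 3% per-site mutation rate over 69 sites, and gene amplicons before and after competition were read by 100-nucleotide paired-end sequencing. Darwinian fitness relative to wild type rested on changes in genotype frequencies. Genotypes required ≥ 100 starting reads, and estimates < 0.5 were set to 0.5.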

Row | Variant | yeast fitness
1 | U19C A36G A43G C60U C62U A70C | ≤ 0.5
2 | U19C A65U G68A | 0.534
3 | U19C A43G | 1.07
4 | U19C A43C | 0.907
5 | U19C A43U | 1.03
6 | U19A C27A G52C | ≤ 0.5
7 | U19C C22G G25C C33U G39C C62G | ≤ 0.5
8 | U19C G38C G58C U64A | ≤ 0.5
9 | U19C C62U | 0.925
10 | U19C C29G U47A | ≤ 0.5
11 | U19C A21U C49U | 0.966
12 | U19A G25C C33A A37G | ≤ 0.5
13 | U19C C31A A37G G50U C62G | ≤ 0.5
14 | U19A C27U C66U | 0.786
15 | U19C U28C G67C | 0.638
16 | U19C C31U G56A G67A | 0.601
17 | U19C A43U C49U | 0.698
18 | U19C A43U C49U C62U | 0.573
19 | U19C A65C | 0.888
20 | U19C C30G A40C G51A C61A | 0.696
21 | U19A C24G C27G C31G C34G A37C A57G C61G | 0.576
22 | U19A U47A | 0.837
23 | U19A U47C | 0.925
24 | U19A G67A A70U | 0.691

Row | Variant | yeast fitness
25 | U19C C27G C31G G39C A57C | ≤ 0.5
26 | U19C C29U A57C G68C | ≤ 0.5
27 | U19C C31U G56A | 0.954
28 | U19A U53C | 0.806
29 | U19A U59C C61A U64C | ≤ 0.5
30 | U19A C22U U32C C46U | ≤ 0.5
31 | U19C A20C A21U C55U A65U | ≤ 0.5
32 | U19C A36C G39A C62G | ≤ 0.5
33 | U19C C22U G67A | 0.772
34 | U19A G41C C55G C66G | ≤ 0.5
35 | U19A C31U A42C A70G | 0.912
36 | U19A C27U A42U A45G U64A | ≤ 0.5
37 | U19C A20C C31G | 0.542
38 | U19C A20C C31A | ≤ 0.5
39 | U19C C24G U35C A37U U47A | ≤ 0.5
40 | U19C U26A G67C | 0.57
41 | U19C C22U G44C | 0.551
42 | U19C C34U G52A U59A | 0.669
43 | U19C C49A | 0.606
44 | U19C C49U | 0.999
45 | U19C C22A U32A A37U A45U | ≤ 0.5
46 | U19C C22A U32A A37U A45C | 0.505
47 | U19A C24G C27U C30A G52C | 0.571
48 | U19C C24G A37U G56A A65C | ≤ 0.5

Row | Variant | yeast fitness
49 | U19A U26C C30A | 0.639
50 | U19C G23A A37C | ≤ 0.5
51 | U19C A20U G67U A69U | 0.53
52 | U19C C34U C49A G56C C62A A65C | ≤ 0.5
53 | U19A C24U G38A U54C C66A | 0.511
54 | U19C C31G C49U | 0.736
55 | U19C A37C G63A | ≤ 0.5
56 | U19C A57C C61A | ≤ 0.5
57 | U19C G25C U54C C61G | ≤ 0.5
58 | U19C C27U C33G C34G G44A G50A G52A | ≤ 0.5
59 | U19A C27U U59A A65C G67U | 0.575
60 | U19C C31G C62U | 0.702
61 | U19A C24U U64C | 0.689
62 | U19A C55G | 0.559
63 | U19C G56C | 0.67
64 | U19A G51A | 0.768
65 | U19A G51C | 0.636
66 | U19C A20U G56A | 0.724
67 | U19C C33U G41C | 0.583
68 | U19C G23A C24G A40U A65U | ≤ 0.5
69 | U19C U26A | 0.945
70 | U19C A37U | 1.08
71 | U19C A37C | 0.658
72 | U19C A37G | 0.784

Row | Variant | yeast fitness
73 | U19C C22U C55U C61G | ≤ 0.5
74 | U19C C46G A69U | 0.803
75 | U19C A20G | 0.964
76 | U19C C24G G39C | ≤ 0.5
77 | U19C U28C | 0.992
78 | U19C G52C U64A | ≤ 0.5
79 | U19C G52A | 0.78
80 | U19C G52C | 0.562
81 | U19C C22G C24A G39C A45C | 0.916
82 | U19C C22G C24A G39C A45U | 0.572
83 | U19A C30A A65G | 0.673
84 | U19A C34U A42U | 0.543
85 | U19A C30G A40C G67C | ≤ 0.5
86 | U19A C30A A43G | ≤ 0.5
87 | U19A U28G A40C A42G A69C | 0.561
88 | U19A G68C | 0.709
89 | U19A G68U | 0.857
90 | U19A C31A A37G C49U | ≤ 0.5
91 | U19A U47C C66U | 0.751
92 | U19C G48C A69C | 1.03
93 | U19A C29A | 0.712
94 | U19A C29U | 0.76
95 | U19A C29G | 0.685
96 | U19A G48C | 0.861

Row | Variant | yeast fitness
97 | U19C C24A | 0.601
98 | U19C C24G | 0.621
99 | U19C C22G C24A G39C A45C U47C | 0.721
100 | U19C A42C | 1.06
101 | U19C A42G | 0.774
102 | U19C C33G A36U G44A | ≤ 0.5
103 | U19C A21G | 0.906
104 | U19C G25A A45G C62U | 0.702
105 | U19A G25C C33A A37G G48A G68A | ≤ 0.5
106 | U19A C29G A69C | 0.547
107 | U19C U32C C60A C61A | 0.731
108 | U19C G50C | 0.613
109 | U19A C27U G44C G48C | ≤ 0.5
110 | U19C C30G G51C | ≤ 0.5
111 | U19A C61G G67A | ≤ 0.5
112 | U19A C55A C61U | ≤ 0.5
113 | U19C C22U C55A C66U | ≤ 0.5
114 | U19C C66U A69C | 0.685
115 | U19A C27U G44C G48C C66U | ≤ 0.5
116 | U19C C27A C30G U54A G56A | 0.671
117 | U19C C30A | 1.03
118 | U19A C27U C49U C55U | 0.525
119 | U19C A36C G41C C66A | ≤ 0.5
120 | U19A C27U C29U | 0.697

Row | Variant | yeast fitness
121 | U19C A45C C55U | 0.518
122 | U19C C27U C29G C34A A42C A69C | ≤ 0.5
123 | U19C A42U G68C | ≤ 0.5
124 | U19C U28A C55G | ≤ 0.5
125 | U19A C30A A43G C49U C55A | 0.64
126 | U19C C29G C31A | ≤ 0.5
127 | U19C C31U | 0.986
128 | U19C C31G | 0.841
129 | U19C U26A C46U | 0.901
130 | U19A U28A A37U A42U | ≤ 0.5
131 | U19A C46U C55G G68A | ≤ 0.5
132 | U19C C55U C61G | 0.596
133 | U19C G44C | 1
134 | U19C C22G G63C G68U | ≤ 0.5
135 | U19C C24G U35A | 0.804
136 | U19C G48A | 1.04
137 | U19C C24A G58A C66U | ≤ 0.5
138 | U19A C34G A37U C49G | ≤ 0.5
139 | U19C A20C C31G C49G | ≤ 0.5
140 | U19A G63A | 0.952
141 | U19C C31U C33G G41A C55U C61A | ≤ 0.5
142 | U19C G25A A37U C62A U64C | ≤ 0.5
143 | U19C C24G C33A | ≤ 0.5
144 | U19A G25A A43C U53G G63C | ≤ 0.5

Row | Variant | yeast fitness
145 | U19C C30U G56A A69C | ≤ 0.5
146 | U19C | 0.972
147 | U19C C24U C61U | 0.787
148 | U19C C34G G68A | ≤ 0.5
149 | U19C C30G C33G U53A | ≤ 0.5
150 | U19C C31A A69U | 0.534
151 | U19A C27G C31U A70G | ≤ 0.5
152 | U19C C24U C55U A57C | ≤ 0.5
153 | U19A C29G A42C C46A C49G | ≤ 0.5
154 | U19A C31G A36U A65U | ≤ 0.5
155 | U19A C24U C33U C49U | ≤ 0.5
156 | U19C C24U C66U | 0.712
157 | U19A C24A U32C A36U C66G | ≤ 0.5
158 | U19C A57U | 0.658
159 | U19C G25C G58A | 0.625
160 | U19A U59A C62A | ≤ 0.5
161 | U19C G25A G48C C62A | ≤ 0.5
162 | U19A G39C G63C | ≤ 0.5
163 | U19C C29U C34A | ≤ 0.5
164 | U19C C24G C34A | ≤ 0.5
165 | U19A C60A | 0.623
166 | U19A C60U | 0.819
167 | U19C A40C G50A | 0.664
